# Experimental data from PubChem BioAssay.
# The source made the active and inactive calls.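 Rule for the calls, unless noted: active = compounds giving at least 50% inhibition in the cell-based MKP-3 phosphatase rescue imaging test; inactive = the rest.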
# How the values were obtained:
# [1] = inhibitors of TNFa-induced NFkB p65 translocation, primary screen, imaging, HUVEC, MLSMR starter and 10KST1 sets (AID 438;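 active = inhibition above 20% together with a positive visual image hit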;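 note: compound added about 3h40 before a 20 min TNFalpha stimulation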;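 for inhibition: signal is the nuclear over cytoplasmic p65 intensity ratio per well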); settings: HUVEC TNFa-induced p65 nuclear translocation; cell count: measured here: nuclei count (cytotoxicity indicator), at 2.08 µM; inhibition: at 2 µM, stronger effect = higher value, 0% TNFa-plus-vehicle, 100% no-TNFa wells
# [2] = endothelial E-selectin expression blockers – imaging, HUVEC, immunofluorescence, MLSMR starter and 10KST1 sets, primary screen (AID 487;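 active = visually confirmed hit in the image check and inhibition above 20%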;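 for inhibition: signal is fraction of cell area covered by stained E-selectin grains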;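 for nuclei count: 100% = median nuclei count of all wells on the same plate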); settings: HUVEC TNFalpha-induced E-selectin immunofluorescence imaging, at 2 µM; inhibition: stronger effect = higher value; nuclei count: measured here: cell number, toxicity
# [3] = Primary imaging screen for DUSP6 inhibitors that restore phospho-Erk in transfected HeLa cells, chemical complementation (AID 609); settings: HeLa MKP-3 transfected, phospho-Erk imaging KS statistic, at 10 µM, cells stimulated with TPA for 15 min;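 for inhibition: phospho-Erk level distribution per well compared with pooled transfected vehicle control wells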
# [4] = target: Dual specificity protein phosphatase 6 (Homo sapiens) (UniProt Q16828); assay: as above; settings: HeLa MKP-3 transfected, phospho-Erk imaging KS statistic; at 10 µM; stronger effect = higher value; cells stimulated with TPA for 15 min
# Chain of Dual specificity protein phosphatase 6 (Homo sapiens) (Q16828 whole entry, looked up): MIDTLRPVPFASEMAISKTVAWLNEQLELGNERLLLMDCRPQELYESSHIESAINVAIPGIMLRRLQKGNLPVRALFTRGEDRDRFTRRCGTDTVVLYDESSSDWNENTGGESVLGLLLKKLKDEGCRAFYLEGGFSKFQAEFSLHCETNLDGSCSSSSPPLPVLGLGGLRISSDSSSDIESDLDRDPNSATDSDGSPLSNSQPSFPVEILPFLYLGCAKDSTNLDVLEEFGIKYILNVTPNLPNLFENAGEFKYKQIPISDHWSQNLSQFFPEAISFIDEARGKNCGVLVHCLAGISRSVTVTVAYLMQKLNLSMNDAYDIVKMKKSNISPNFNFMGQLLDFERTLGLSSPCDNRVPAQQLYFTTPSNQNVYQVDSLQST
# [5] = target: Voltage-gated potassium channel subunit beta-2 (Rattus norvegicus) (UniProt P62483); assay: inhibitors of rat Kvbeta2 reductase activity – biochemical, NADPH fluorescence, primary screen (AID 622;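 active = fluorescence slope higher than the sample average by over 3 SD, cut at about -0.22 in these data, passing the limit was not always enough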;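 note: slope of raw intensity against log time taken from 70 to 1610 s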); settings: recombinant KvBeta, 4-cyanobenzaldehyde reduction, at 10 µM, stronger effect = higher value
# Chain of Voltage-gated potassium channel subunit beta-2 (Rattus norvegicus) (P62483 whole entry, looked up): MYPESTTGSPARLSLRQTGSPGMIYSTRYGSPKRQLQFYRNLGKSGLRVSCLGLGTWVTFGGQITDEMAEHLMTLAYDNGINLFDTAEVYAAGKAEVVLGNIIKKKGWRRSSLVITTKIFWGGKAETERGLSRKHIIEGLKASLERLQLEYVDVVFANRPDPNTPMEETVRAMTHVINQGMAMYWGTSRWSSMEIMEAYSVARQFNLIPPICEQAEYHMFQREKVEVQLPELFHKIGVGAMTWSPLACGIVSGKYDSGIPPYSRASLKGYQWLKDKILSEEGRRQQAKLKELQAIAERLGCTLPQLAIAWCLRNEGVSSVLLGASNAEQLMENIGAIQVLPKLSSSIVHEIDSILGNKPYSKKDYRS
# [6] = target: Voltage-gated potassium channel subunit beta-2 (Rattus norvegicus) (UniProt P62483); assay: enhancers of rat Kvbeta2 NADPH turnover – biochemical, NADPH fluorescence, primary screen (AID 623;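 active = NADPH fluorescence slope more negative than the mean of all samples by about 3 SD, 99.7% confidence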;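 note: fluorescence intensity change per second fitted from 20 to 320 s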); settings: Recombinant KvBeta, NADPH fluorescence decrease slope, 10 min; at 10 µM; stronger effect = lower value
# [7] = target: Alpha-2C adrenergic receptor (Homo sapiens) (UniProt P18825); assay: compounds altering alpha2C-coupled GIRK flux – cell-based, HEK293 alpha2C/GIRK1/2, thallium flux, primary screen (AID 624;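 active = fluorescence slope after compound addition differing from the mean of all screened samples at 99.7% confidence, in either direction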;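 note: slope of fluorescence ratio to pre-addition baseline per second over 15 to 24 s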); settings: thallium flux BTC fluorescence, at 10 µM, actives lie on both sides
# Chain of Alpha-2C adrenergic receptor (Homo sapiens) (P18825 whole entry, looked up): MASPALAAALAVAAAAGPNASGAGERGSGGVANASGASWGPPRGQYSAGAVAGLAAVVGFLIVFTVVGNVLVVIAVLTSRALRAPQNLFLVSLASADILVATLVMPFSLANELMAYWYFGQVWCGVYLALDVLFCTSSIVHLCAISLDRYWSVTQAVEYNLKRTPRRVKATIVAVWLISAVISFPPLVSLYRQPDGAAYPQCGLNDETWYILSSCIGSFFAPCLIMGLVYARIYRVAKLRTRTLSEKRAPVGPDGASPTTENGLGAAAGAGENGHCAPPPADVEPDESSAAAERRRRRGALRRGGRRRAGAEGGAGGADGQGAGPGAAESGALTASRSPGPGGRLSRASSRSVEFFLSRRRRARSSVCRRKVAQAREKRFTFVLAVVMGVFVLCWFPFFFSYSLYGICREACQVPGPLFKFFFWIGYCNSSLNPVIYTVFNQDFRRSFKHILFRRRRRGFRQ
# [8] = inhibitors of larval lipid processing in zebrafish, primary screen, whole organism, PED6 fluorescence, gall bladder and intestine (AID 686;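 active = a full or partial loss of lipid-probe fluorescence in the fish gall bladder, intestine or both, judged by eye; inactive = no fluorescence loss, or compound toxic to the fish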;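 note: larvae 5 to 7 days old with five fish per well; signal comes from phospholipase A2 cleavage of quenched PED6 carried via bile; overnight exposure to compound and PED6 before scoring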); settings: Zebrafish larvae PED6 lipid processing, fluorescence scoring; screened at 20 µM (by protocol)
# In short: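 Test system – live zebrafish larvae aged 5-7 days, whole organism · Buffer or medium – E3 fish medium · Reagent – quenched phospholipase substrate PED6, 100 nM final, ingested by larvae · Doses – 20 µM single dose · Incubation – overnight compound and PED6 incubation · Technique – visual fluorescence microscopy scoring of gall bladder, gut · Read-out basis – visual per-well fluorescence inhibition score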
# [9] = loss of swimming-algae plug formation – whole organism, Chlamydomonas reinhardtii, WT vs cilia-less mutant, absorbance, 96-well, primary screen (AID 463189;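 active = inhibition at or above 50% relative to wild type and mutant plate controls; inactive = inhibition below 50%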;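 note: 0% = wild type cc124 cells in DMSO and 100% = ciliumless bld1 mutant cells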); settings: Chlamydomonas reinhardtii gravitaxis, OD600 absorbance, 2 days; at 10 µM; stronger effect = higher value
# [10] = measured here: cell density z-score
# [11] = measured here: nuclear c-Myc green intensity z-score
# [12] = measured here: nuclear pErk red intensity z-score, stronger effect = higher value
Compound,cell count [1],inhibition [1],inhibition [2],nuclei count [2] [%],"z-score [3, 10]","z-score [3, 11]","z-score [3, 12]",inhibition [4],fluorescence slope [5],NADPH fluorescence slope [6],slope [7],outcome [8],inhibition [9]
CC1(C)Cc2c(sc3nc4n(c(=N)c23)CCC4)CO1,678,-24.9% (inactive),-38.1% (inactive),164,-0.552,1.24,2.19,-13.9% (inactive),-0.416 (inactive),-4.6e-05 (inactive),0.00517 (inactive),inactive,-6.56% (inactive)
COc1ccc(C2=Nn3c(nnc3-c3ccccn3)SC2)cc1OC,593,-10% (inactive),60% (inactive),100,1.34,0.0492,-0.154,-16.8% (inactive),-0.476 (inactive),-0.000137 (inactive),0.00709 (inactive),inactive,9.28% (inactive)
COC(=O)c1ccc(-c2sc3nc(N4CCOCC4)c4c(c3c2N)CC(C)(C)OC4)o1,595,-19.5% (inactive),-62.4% (inactive),153,-1.25,1.71,2.19,-0.624% (inactive),-0.16 (inactive),-2.4e-05 (inactive),0.00678 (inactive),inactive,-4.84% (inactive)
Cc1cccc(OCc2nc(C)cc(=O)[nH]2)c1,594,-7.7% (inactive),-84.7% (inactive),173,2.18,0.349,-1.33,14% (inactive),-0.409 (inactive),-2.4e-05 (inactive),0.00552 (inactive),inactive,-4.66% (inactive)
Nc1ccc2oc3ncccc3c(=O)c2c1,518,-0.6% (inactive),-52.6% (inactive),172,1.1,-0.546,-0.617,22.3% (inactive),-0.511 (inactive),-2.4e-05 (inactive),0.00436 (inactive),inactive,-10.9% (inactive)
CC1=C(C(=O)Nc2ccccc2)C(c2ccncc2)C(C#N)=C(SCC(=O)NC(C)C)N1 (stereo unspecified),532,-8.3% (inactive),-82.1% (inactive),162,-0.265,0.666,0.309,-1.12% (inactive),-0.309 (inactive),3.2e-06 (inactive),0.00489 (inactive),inactive,5.12% (inactive)
Cc1cc(C)c(-n2c(O)c(C=NCCN3CCOCC3)c(=O)[nH]c2=O)c(C)c1,594,6.5% (inactive),19% (inactive),152,0.606,-1.55,-1.1,14% (inactive),-0.334 (inactive),-5e-07 (inactive),0.00437 (inactive),inactive,0.886% (inactive)
C=CCNc1sc(C(=O)C2CC2)c(N)c1C#N,669,-24.9% (inactive),-70.3% (inactive),173,0.613,-1.22,0.948,19.4% (inactive),-0.366 (inactive),-3.3e-05 (inactive),0.00551 (inactive),inactive,-5.34% (inactive)
Cn1c(=O)n(C)c2cc(C(=O)c3ccccc3)ccc21,534,-14.4% (inactive),24.3% (inactive),180,2.47,-0.33,-1.62,20.2% (inactive),-0.53 (inactive),-6.3e-05 (inactive),0.00503 (inactive),inactive,-6.61% (inactive)
Cc1c(C(=O)O)c(=S)sn1CCOc1ccccc1,646,-1.9% (inactive),16.3% (inactive),159,0.114,1.14,0.102,14% (inactive),-0.256 (inactive),1.3e-05 (inactive),0.00412 (inactive),inactive,4.87% (inactive)
O=C1CCC(=O)N1CNc1ccccn1,493,-5% (inactive),-53.8% (inactive),99.7,-0.594,-0.186,-0.375,7.93% (inactive),-0.495 (inactive),-5.8e-05 (inactive),0.00525 (inactive),inactive,23.2% (inactive)
Cc1cc(C)n(Cc2ccc(C(=O)NCCC3=CCCCC3)o2)n1,333,-8% (inactive),-28.7% (inactive),119,0.702,0.069,-0.61,8.76% (inactive),-0.456 (inactive),-0.000101 (inactive),0.00523 (inactive),inactive,16.8% (inactive)
CCOC(=O)COc1nc(N(C)C)nc(N(C)C)n1,634,-15% (inactive),-349% (inactive),183,0.237,0.0213,0.713,7.48% (inactive),-0.492 (inactive),-0.000101 (inactive),0.00583 (inactive),inactive,-0.47% (inactive)
CC(C)C1C(C#N)=C(N)Oc2n[nH]c(C(C)(C)C)c21 (stereo unspecified),391,-8.2% (inactive),-118% (inactive),157,0.159,1.21,-1.21,-2.91% (inactive),-0.429 (inactive),-4.6e-05 (inactive),0.00626 (inactive),inactive,-1.5% (inactive)
Clc1ccccc1CSc1nnc(-c2ccco2)c(-c2ccco2)n1,554,-6.9% (inactive),-21.1% (inactive),157,-1.8,0.808,0.169,-10.5% (inactive),-0.407 (inactive),-1.8e-05 (inactive),0.00446 (inactive),inactive,19.9% (inactive)
CCCCn1c(C)cc2cc(O)ccc21,320,-9.2% (inactive),-73.6% (inactive),154,-1.22,2.41,1.37,-8.76% (inactive),-0.432 (inactive),-0.000136 (inactive),0.00664 (inactive),inactive,-7.64% (inactive)
Cc1cc(=O)oc(C)c1C(=O)N[C@@H]1CCCCNC1=O,433,-2.4% (inactive),-137% (inactive),150,0.96,-0.243,-0.864,-8.27% (inactive),-0.423 (inactive),-6.9e-05 (inactive),0.00507 (inactive),inactive,-3.12% (inactive)
CC(=O)N=C(N)Sc1nc2ccccc2[nH]1,570,-2.8% (inactive),-55% (inactive),161,-0.578,0.85,0.434,22.1% (inactive),-0.462 (inactive),-0.000171 (inactive),0.00501 (inactive),inactive,4.16% (inactive)
COC(=O)c1cc2c(=O)n3cccc(C)c3nc2n(Cc2cccnc2)c1=N,626,-15% (inactive),-113% (inactive),159,2.59,-0.798,-0.054,25.7% (inactive),-0.523 (inactive),-3.6e-05 (inactive),0.00531 (inactive),inactive,32.4% (inactive)
CCCSc1nnc2n(-c3ccccc3OC)c(=O)c3c4c(sc3n12)CCC4,523,-14.8% (inactive),-63.5% (inactive),171,1.08,-1.06,-0.347,7.73% (inactive),-0.358 (inactive),-3.5e-05 (inactive),0.00552 (inactive),inactive,11.2% (inactive)
O=C(c1ccco1)N1CCN(c2ncnc3c2[nH]c2ccccc23)CC1,462,0.3% (inactive),-18.4% (inactive),138,1.15,0.243,0.509,0.671% (inactive),-0.359 (inactive),-1.6e-05 (inactive),0.00516 (inactive),inactive,-4.22% (inactive)
COc1cccc(-c2nn3c(-c4ccccn4)nnc3s2)c1,630,-8% (inactive),-117% (inactive),150,0.488,-0.624,-0.933,15.5% (inactive),-0.454 (inactive),-0.000157 (inactive),0.00706 (inactive),inactive,65.3% (active)
O=C(NC1CCCCC1)N1CCSC1=Nc1ccccc1,490,-27.8% (inactive),-420% (inactive),202,0.92,-1.53,0.173,24.4% (inactive),-0.495 (inactive),-9.6e-05 (inactive),0.00417 (inactive),inactive,11.3% (inactive)
COc1ccccc1-c1nn2c(-c3ccco3)nnc2s1,544,-2.9% (inactive),-39.4% (inactive),162,0.365,-0.311,-0.198,-2.47% (inactive),-0.42 (inactive),-8.7e-05 (inactive),0.00698 (inactive),inactive,10.9% (inactive)
CC(=O)NC1(C(F)(F)F)C(=O)Nc2c1c(=O)n(C)c(=O)n2C (stereo unspecified),480,-4.5% (inactive),-139% (inactive),144,0.582,-0.0109,-0.0908,1.6e-07% (inactive),-0.529 (inactive),-4.1e-05 (inactive),0.00477 (inactive),inactive,2.3% (inactive)
CCCCCSc1nc(O)cc(=O)[nH]1,366,-1.9% (inactive),-61.7% (inactive),116,-1.75,1.21,0.475,-0.624% (inactive),-0.395 (inactive),1.3e-05 (inactive),0.00579 (inactive),inactive,-10.7% (inactive)
CC(C)C1Cc2c(sc3c2c(=O)n(-c2ccccc2)c2nncn32)CO1 (stereo unspecified),603,-21.3% (inactive),-90.9% (inactive),179,-0.575,-0.884,1.06,3.56% (inactive),-0.379 (inactive),-5.4e-05 (inactive),0.00589 (inactive),inactive,-0.205% (inactive)
